Screens (PubChem BioAssay)
Mdm2-MdmX inh = inhibitors of human Mdm2/MdmX interaction | O15151+Q00987 | SaOS-2 split-luciferase Mdm2/MdmX complementation, luminescence | inhibition, % at 8 µM | hit rate 3% among 330,000 | AID 485346;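 active = inhibition of at least 50% at 8 µM in the primary screen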
Beta cell apopt = blocks beta cell apoptosis. INS-1E cytokine-induced death, ATP luminescence, 48 h; percent of positive-control rescue, neutral wells zero. protection from apoptosis, % (no concentration beside the values). hit rate 0.8% among 300,000. AID 435005;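 active = Every replicate reaches about 75%, or at least half do and their mean reaches it too, limit read from the data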;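 also: higher means more ATP so stronger rescue from cytokine killing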
T cruzi inh = T. cruzi replication inhibition; T. cruzi beta-gal in NIH3T3, luminescence, 90 h; inhibition, % (no concentration beside the values); hit rate 1.4% among 300,000;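 active = mean inhibition across valid replicates above about 55%, limit read from the data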;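 also: signal also drops with host cell toxicity which is not excluded here; higher percent means less beta-gal luminescence so fewer parasites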
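System: Mouse NIH/3T3 fibroblasts infected with β-gal-expressing T. cruzi Tulahuen C4 | Quantity: NIH/3T3 cells, 5,000 per well | Reagent: 5000 reporter trypomastigotes per well | Dosing: Compound pinned at 50 nL/well, DMSO | Schedule: 3 h host attachment, then at least 90 h co-culture | Detection: GalScreen luminescence, 60 min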
CSC inhib = blocks cancer stem cells; cancer stem cell-like cells viability, luminescence; inhibition, % at 7.5 µM; hit rate 1.1% among 300,000; AID 2717; in the data active = inhibition above about 75%; tested in HMLE shEcad cells
UPR XBP1 act = activators of adaptive arm of unfolded protein response (XBP1); CHO-XBP1 luciferase reporter, IRE1-XBP1 UPR activation, luminescence; percent of tunicamycin response, DMSO as zero; activation, % at 20 µM; hit rate 0.33% among 330,000;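 active = versus positive control, 20 µM dose yields 30% or more activation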
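Assay system: IRE1-XBP1 luciferase reporter CHO line. Input: 1000 cells/well. Buffer or medium: F12 with 10% serum. Doses: 20 µM, 1% DMSO. Times: overnight seeding at 37 °C, 6 h compound treatment at 37 °C. Technique: Steady-Glo luciferase glow luminescence, 10 min after reagent addition.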
UPR CHOP act = activators of apoptotic arm of unfolded protein response (CHOP); AID 449763; activation, % at 10 µM; hit rate 0.34% among 330,000; CHO-CHOP luciferase reporter, UPR activation, luminescence; percent of tunicamycin response over DMSO baseline;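 active = at 10 µM dose, activation of 40% or more, normalized to positive control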
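assay system = CHO CHOP reporter cells | amount = 500 CHO-CHOP cells per well | buffer or medium = F12 with 10% FBS | incubation = 16-18 h cell attachment, then 6 h compound exposure, 37 °C | detection = luminescence read with Steady-Glo | read-out = percent activation relative to tunicamycin control | controls = tunicamycin high control, DMSO low control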
Mdm2-MdmX conf = confirmation of human Mdm2/MdmX interaction inhibitors; hit rate 55% among 10,000; shares compounds with Mdm2-MdmX inh; inhibition, % at 8 µM; Mdm2-MdmX binding, luminescent assay; in the data active = inhibition above about 40%
FLuc counter = full-length luciferase inhibition in Mdm2/MdmX counter-screen | shares compounds with Mdm2-MdmX inh | inhibition, % at 8 µM | SaOS-2 full-length luciferase counterscreen, luminescence | hit rate 77% among 6,200;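 active = mean inhibition at 8 µM reaching about 37%, which flags the compound as non-specific, limit read from the data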;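 also: p53-null SaOS-2 cells with luciferase driven by a doxycycline-inducible promoter; compound on cells about two nights before reading with doxycycline added after day one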
Numbers stand for hits; - = inactive; . = no result given; ! = not confirmed by another sample. An excerpt weighted towards active compounds, which were near 5% of everything screened.

SMILES	Mdm2-MdmX inh	Beta cell apopt	T cruzi inh	CSC inhib	UPR XBP1 act	UPR CHOP act	Mdm2-MdmX conf	FLuc counter
COc1cc(C(=S)N2CCN(c3cccc(Cl)c3)CC2)ccc1O	54.7	-	-	-	-	-	54.8	50.7
c1ccc(C(c2nnnn2C2CCCC2)N2CCCCCC2)nc1 (stereo not drawn)	-	.	-	.	-	-	.	.
COc1cccc(NC(=O)Cn2c3ccc(OC)cc3c3nc4n(c(=O)c32)CCS4)c1	-	-	-	-	-	-	.	.
COc1ccccc1N1CCN(c2ccnc3cc(Cl)ccc23)CC1	56.0	-	-	-	-	-	64.0	54.9
COc1ccc2c(c1)c1nc3n(c(=O)c1n2CC(=O)Nc1cc(C)[nH]n1)CCS3	67.3	-	-	-	-	-	59.5	100.9
CCCCCCc1cc2cc(C(N)=O)c(=N)oc2cc1O	-	-	-	-	-	-	.	.
COc1ccc(Nc2nnc(SC(C(=O)Nc3cc(C)ccc3C)c3ccccc3)s2)cc1 (stereo not drawn)	83.9	-	-	-	-	-	-	.
CN(C)CCCN(C(=O)/C=C/c1cccs1)c1nc2ccc(F)cc2s1	58.6	-	-	-	-	-	-	62.7
O=C(CSc1nc(-c2ccccc2)ns1)NCC1CCCO1 (stereo not drawn)	-	-	-	-	-	-	.	.
O=C(Nc1ccc(Cl)c([N+](=O)[O-])c1)Nc1nc2ccccc2s1	85	-	-	81	-	-	-	85
O=[N+]([O-])c1cc(Br)c(Nc2ccccc2)c([N+](=O)[O-])c1	92.2	-	-	-	-	-	49.6	79.3
O=C(C[C@@H]1C/C=C\C[C@H](Cc2ccc(F)cc2)C(=O)OC[C@H]2CCCN2C1=O)NCCO	-	.	.	.	-	-	.	.
Cc1n[nH]c(C)c1N=Nc1cc(Cl)ccc1Cl	52.1	-	-	-	-	-	-	38.6
O=C(CCC1CCCN(C(=O)c2ccncc2)C1)NCc1ccc(F)c(F)c1 (stereo not drawn)	-	-	-	-	-	-	.	.
Cc1cnc(C(=O)OCC(=O)NCc2cccc(Cl)c2)cn1	-	-	.	-	-	-	.	.
CC(C)(C)c1ccc(C(=O)c2c[nH]c(C(=O)NCc3cccnc3)c2)cc1	-	-	-	-	-	-	.	.
Cc1ccc2[nH]c(=O)c3cc(C(=O)N(CCCOC(C)C)Cc4ccco4)sc3c2c1	69	-	-	-	-	-	-	.
COC(=O)C1=C(C)N(Cc2ccccc2)C(=S)N[C@H]1c1cccc(F)c1	-	-	-	-	-	-	.	.
Cc1cc(CNC(=O)c2cccc(OC3CCN(S(=O)(=O)N(C)C)CC3)c2)on1	-	-	-	-	-	-	.	.
C=Cn1ccnc1P(=S)(c1ccc2c(c1)c1ccccc1n2CC)c1nccn1C=C	67	-	-	106	-	-	63	56
Nc1nc(SCC(=O)N2CCCC2)[nH]c(=O)c1NC(=O)c1cccs1	-	-	-	-	-	-	.	.
COc1ccccc1-c1cc(C(=O)Nc2cc(C)nn2-c2ccccc2)no1	57	-	-	-	-	-	62	45
COC(=O)Nc1ccc(S(=O)(=O)N2CCCc3cccc(O)c32)cc1	55.1	-	-	-	-	-	52.1	62.6
O=C(CSc1nnc(-c2cccnc2)n1-c1ccccc1)Nc1ccccc1	50	-	-	-	-	-	-	.
CCCC(=O)N=C1SC2CS(=O)(=O)CC2N1c1ccc(-c2nc3ccc(C)cc3s2)cc1 (stereo not drawn)	73	-	-	-	65	-	-	.
SMILES	Mdm2-MdmX inh	Beta cell apopt	T cruzi inh	CSC inhib	UPR XBP1 act	UPR CHOP act	Mdm2-MdmX conf	FLuc counter
O=C(CCc1nc(-c2ccc(Cl)cc2)no1)NC1CCCCC1	-	-	-	-	-	-	.	.
C[C@H](CO)N1C[C@H](C)[C@@H](CN(C)C(=O)Nc2ccc(C(F)(F)F)cc2)Oc2ccc(NC(=O)CCC(F)(F)F)cc2C1=O	-	-	.	-	-	-	.	.
COc1cccc(/C=C2\SC(=S)N(CCCC(=O)N(CCO)c3ccccc3)C2=O)c1	99.4	-	-	-	-	-	60.1	-
CN(C)S(=O)(=O)n1cc(/C=C(\NC(=O)c2ccccc2)C(=O)N2CCCC2)c2ccccc21	-	-	-	-	-	-	.	.
O=C(Nc1ccc(N2CCOCC2)c(Cl)c1)c1ccc([N+](=O)[O-])o1	.	.	-	.	.	.	.	.
NC(N)=Nc1nc(-c2ccccc2)c2ccccc2n1	62	.	81	-	-	-	-	.
CCn1c(SCc2c(Cl)cccc2Cl)nc2nc3c(cc2c1=O)CCCC3	64	-	-	-	-	-	63	-
CCOC(=O)C1=NN(C(=O)Cc2ccccc2)C(O)(C(C)(C)C)C1 (stereo not drawn)	.	-	-	-	.	.	.	.
COc1ccc(/C=C/C(=O)OCC(=O)Nc2ccc(Cl)cn2)cc1	-	-	-	-	-	-	.	.
O=C(Nc1ccc([N+](=O)[O-])cc1)Nc1ccc(Cl)cc1F	87.3	108.3	-	-	-	-	91.3	72.7
CCOc1ccc(S(=O)(=O)N2CCC(C(=O)N3CCCC3)CC2)cc1C	-	-	-	-	-	-	.	.
CNC(=O)c1ccc(NC(=O)C2CCN(c3ncnc4sc(C)c(C)c34)CC2)cc1	62	-	-	-	-	-	60	58
O=C(N1CCN(c2ccccn2)CC1)N1c2ccccc2Sc2ccccc21	79	-	-	-	-	-	68	78
CC1CCN(c2cc(C#N)c(C#N)cc2[N+](=O)[O-])CC1	-	-	-	-	-	-	.	.
CCC1(CC)C(=O)C(C)(C)C(=O)OC1c1cccs1 (stereo not drawn)	-	-	-	-	-	-	.	.
CCOC(=O)c1c(C)n(-c2ccc(C)cc2)c2ccc(OCC(O)CNCCCO)cc12 (stereo not drawn)	89	-	.	-	-	-	-	.
CN(Cc1cnc2nc(N)nc(N)c2n1)c1ccc(C(=O)N[C@@H](CCC(=O)O)C(=O)O)cc1	-	-	-	85.9!	-	-	71.8	-
CN(C(=O)COC(=O)/C=C/c1cccs1)C1CCCCC1	-	-	.	-	-	-	.	.
CCN(Cc1ccccc1)S(=O)(=O)c1c(C)[nH]c(C)c1C(=O)N1CCCC1	-	-	-	-	-	-	.	.
O=C1NNC(=O)C2C3C=CC(C4CC34)C12 (stereo not drawn)	-	-	-	-	-	-	.	.
COc1ccc(OCCSCc2nnc(NC(=O)Nc3ccc(Cl)cc3)s2)cc1	63.5	-	-	-	-	-	-	.
CCOc1ccccc1C(=O)Nc1ccc2nc(N3CCN(c4ncccn4)CC3)cc(C)c2c1	96	-	.	-	-	-	84	51
